Test results reported in ChEMBL document CHEMBL1221320, “N(G)-Acyl-argininamides as NPY Y(1) receptor antagonists: Influence of structurally diverse acyl substituents on stability and affinity” (Bioorg Med Chem, 2010).

How the values were obtained:
[1] = target: T1, Neuropeptide Y receptor type 1 (Homo sapiens, UniProt P25929); experiment: Displacement of [3H]UR-MK114 from NPY1 receptor in human SK-N-MC cells; assay type: cell-based
T1 sequence (P25929 whole entry): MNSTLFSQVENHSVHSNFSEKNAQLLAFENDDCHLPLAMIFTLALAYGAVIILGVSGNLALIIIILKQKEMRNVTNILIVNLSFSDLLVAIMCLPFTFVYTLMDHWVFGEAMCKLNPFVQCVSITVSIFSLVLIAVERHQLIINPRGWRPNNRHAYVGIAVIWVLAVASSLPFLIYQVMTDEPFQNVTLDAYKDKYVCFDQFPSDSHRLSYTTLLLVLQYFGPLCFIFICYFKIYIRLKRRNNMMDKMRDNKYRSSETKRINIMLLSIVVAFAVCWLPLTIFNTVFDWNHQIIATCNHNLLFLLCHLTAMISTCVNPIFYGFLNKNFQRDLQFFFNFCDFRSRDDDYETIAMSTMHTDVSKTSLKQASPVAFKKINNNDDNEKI
In short: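 Data were fitted with four-parameter sigmoidal curves. IC50 was converted to Ki by Cheng–Prusoff using the radioligand KD. Mean ± SEM of two or three independent experiments. Assay period from solution preparation to read-out was 60–90 min.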

[2] = target: T2, Neuropeptide Y receptor type 1 (Homo sapiens) (UniProt P25929); experiment: Antagonist activity at NPY1 receptor in human HEL cells assessed as inhibition of NPY-induced calcium mobilization by Fura-2 assay; assay type: functional, cell-based
T2 sequence (whole entry): T1 sequence (P25929 whole entry)

[3] = Distribution coefficient, log D of the compound; assay type: physicochemical; conditions: octanol/water
In short: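 Calculated at pH 7.4 by ACD software. Experimental values came from RP-HPLC on a C18 column at 25 °C and 0.30 mL/min, using 10 mM ammonium acetate pH 7.4 versus acetonitrile (5→98% over 30 min). Injection was 2 µL of a 1 mM DMSO solution with diode-array detection. Retention time was calibrated against six reference compounds.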

**Q.** Which results are given for N=C(NCCC[C@@H](NC(=O)C(c1ccccc1)c1ccccc1)C(=O)NCc1ccc(O)cc1)NC(=O)CCCCCCC(=O)NCCC(=O)OCc1ccccc1?
**A.** Ki ([1]; read-out: Ki): 40 nM; Kb [2]: 1.1 nM; logD ([3]; read-out: logD): 4.6

**Q.** Which Ki ([1]; read-out: Ki) does the source give for N=C(NCCC[C@@H](NC(=O)C(c1ccccc1)c1ccccc1)C(=O)NCc1ccc(O)cc1)NC(=O)CCCn1cc(CO)nn1 here?
**A.** 3 nM

**Q.** And the Kb [2]?
**A.** 0.4 nM

**Q.** And the logD ([3]; read-out: logD)?
**A.** 1.8

**Q.** With CCCCCCCCCCCCCCCC(=O)NC(=N)NCCC[C@@H](NC(=O)C(c1ccccc1)c1ccccc1)C(=O)NCc1ccc(O)cc1 as the compound, how does the Kb [2] read?
**A.** 170 nM

**Q.** What does the source list for COC(=O)CCCCCCC(=O)NC(N)=NCCC[C@@H](NC(=O)C(c1ccccc1)c1ccccc1)C(=O)NCc1ccc(O)cc1?
**A.** Ki ([1]; read-out: Ki): 0.9 nM; logD ([3]; read-out: logD): 3.9

**Q.** For N=C(NCCC[C@@H](NC(=O)C(c1ccccc1)c1ccccc1)C(=O)NCc1ccc(O)cc1)NC(=O)CCCc1ccc2ccc3cccc4ccc1c2c34, which Ki ([1]; read-out: Ki) is on record?
**A.** 270 nM

**Q.** What about the logD ([3]; read-out: logD) of the same compound?
**A.** 7.6

**Q.** Which Kb [2] does the source give for COC(=O)CCCCCCC(=O)NC(=N)NCCC[C@@H](NC(=O)C(c1ccccc1)c1ccccc1)C(=O)NCc1ccc(O)cc1 here?
**A.** 0.06 nM

**Q.** Which Kb [2] does the source give for CC(=O)OC[C@@H](OC(C)=O)[C@@H](OC(C)=O)[C@H](OC(C)=O)[C@@H](OC(C)=O)C(=O)NC(=N)NCCC[C@@H](NC(=O)C(c1ccccc1)c1ccccc1)C(=O)NCc1ccc(O)cc1 here?
**A.** 110 nM

**Q.** For N=C(N)NCCCCCC(=O)NC(=N)NCCC[C@@H](NC(=O)C(c1ccccc1)c1ccccc1)C(=O)NCc1ccc(O)cc1, which Ki ([1]; read-out: Ki) is on record?
**A.** 51 nM

**Q.** And the Kb [2]?
**A.** 18 nM

**Q.** And the logD ([3]; read-out: logD)?
**A.** -0.3

**Q.** With COC(=O)CCNC(=O)CCCCCCC(=O)NC(N)=NCCC[C@@H](NC(=O)C(c1ccccc1)c1ccccc1)C(=O)NCc1ccc(O)cc1 as the compound, how does the Ki ([1]; read-out: Ki) read?
**A.** 260 nM

**Q.** And the logD ([3]; read-out: logD)?
**A.** 2.9

**Q.** Which results are given for CC(=O)OC[C@@H](OC(C)=O)[C@@H](OC(C)=O)[C@H](OC(C)=O)[C@@H](OC(C)=O)C(=O)NC(N)=NCCC[C@@H](NC(=O)C(c1ccccc1)c1ccccc1)C(=O)NCc1ccc(O)cc1?
**A.** Ki ([1]; read-out: Ki): 83 nM; logD ([3]; read-out: logD): 3.5

**Q.** Which Ki ([1]; read-out: Ki) does the source give for CCCCCCCCCCCCCCCC(=O)NC(N)=NCCC[C@@H](NC(=O)C(c1ccccc1)c1ccccc1)C(=O)NCc1ccc(O)cc1 here?
**A.** 460 nM

**Q.** What about the logD [3] of the same compound?
**A.** 9.4

**Q.** For N=C(NCCC[C@@H](NC(=O)C(c1ccccc1)c1ccccc1)C(=O)NCc1ccc(O)cc1)NC(=O)COCCOCCOCC(=O)NCCNC(=O)c1ccc2ccc3cccc4ccc1c2c34, which Ki ([1]; read-out: Ki) is on record?
**A.** 59 nM

**Q.** And the logD ([3]; read-out: logD)?
**A.** 6

**Q.** With N=C(NCCC[C@@H](NC(=O)C(c1ccccc1)c1ccccc1)C(=O)NCc1ccc(O)cc1)NC(=O)CCCn1cc(CN)nn1 as the compound, how does the Kb [2] read?
**A.** 14 nM

**Q.** Which Ki ([1]; read-out: Ki) does the source give for NC(=NCCC[C@@H](NC(=O)C(c1ccccc1)c1ccccc1)C(=O)NCc1ccc(O)cc1)NC(=O)CCCCCCC(=O)NCCC(=O)O here?
**A.** 73 nM

**Q.** What about the logD ([3]; read-out: logD) of the same compound?
**A.** 0.7

**Q.** For N=C(NCCC[C@@H](NC(=O)C(c1ccccc1)c1ccccc1)C(=O)NCc1ccc(O)cc1)NC(=O)CCC(=O)NCCNC(=O)c1ccc(F)cc1, which logD ([3]; read-out: logD) is on record?
**A.** 3.5

**Q.** For N=C(NCCC[C@@H](NC(=O)C(c1ccccc1)c1ccccc1)C(=O)NCc1ccc(O)cc1)NC(=O)CCC(=O)NCCNCCN, which logD ([3]; read-out: logD) is on record?
**A.** -1.8

**Q.** Which Ki ([1]; read-out: Ki) does the source give for N=C(NCCC[C@@H](NC(=O)C(c1ccccc1)c1ccccc1)C(=O)NCc1ccc(O)cc1)NC(=O)CCC(=O)OC[C@H]1O[C@@H](O)[C@H](O)[C@@H](O)[C@H]1O here?
**A.** 41 nM

**Q.** And the Kb [2]?
**A.** 510 nM

**Q.** And the logD ([3]; read-out: logD)?
**A.** 0.9

**Q.** For NCc1cn(CCCC(=O)NC(N)=NCCC[C@@H](NC(=O)C(c2ccccc2)c2ccccc2)C(=O)NCc2ccc(O)cc2)nn1, which Ki ([1]; read-out: Ki) is on record?
**A.** 6.7 nM

**Q.** And the logD ([3]; read-out: logD)?
**A.** 1.7

**Q.** For N=C(N)NCCC[C@@H](NC(=O)C(c1ccccc1)c1ccccc1)C(=O)NCc1ccc(O)cc1, which logD ([3]; read-out: logD) is on record?
**A.** 0.7

**Q.** Which logD ([3]; read-out: logD) does the source give for CCC(=O)NCCNCCNC(=O)CCC(=O)NC(=N)NCCC[C@@H](NC(=O)C(c1ccccc1)c1ccccc1)C(=O)NCc1ccc(O)cc1 here?
**A.** -0.6

**Q.** Which Ki ([1]; sk-n-mc) does the source give for N=C(NCCC[C@@H](NC(=O)C(c1ccccc1)c1ccccc1)C(=O)NCc1ccc(O)cc1)NC(=O)c1ccc2ccc3cccc4ccc1c2c34 here?
**A.** Not Active

**Q.** And the logD ([3]; read-out: logD)?
**A.** 7.2

**Q.** With N=C(N)NCCNC(=O)CCC(=O)NC(=N)NCCC[C@@H](NC(=O)C(c1ccccc1)c1ccccc1)C(=O)NCc1ccc(O)cc1 as the compound, how does the logD ([3]; read-out: logD) read?
**A.** -1.4

**Q.** With CCCCCCCCCCCCC#CC#CCCCCCCCCC(=O)NC(=N)NCCC[C@@H](NC(=O)C(c1ccccc1)c1ccccc1)C(=O)NCc1ccc(O)cc1 as the compound, how does the Ki ([1]; read-out: Ki) read?
**A.** 1500 nM

**Q.** What about the Kb [2] of the same compound?
**A.** 140 nM

**Q.** Which Ki ([1]; read-out: Ki) does the source give for N=C(NCCC[C@@H](NC(=O)C(c1ccccc1)c1ccccc1)C(=O)NCc1ccc(O)cc1)NC(=O)CCCCCCC(=O)NCCN here?
**A.** 130 nM

**Q.** And the Kb [2]?
**A.** 230 nM

**Q.** And the logD ([3]; read-out: logD)?
**A.** -0.3

**Q.** With N=C(NCCC[C@@H](NC(=O)C(c1ccccc1)c1ccccc1)C(=O)NCc1ccc(O)cc1)NC(=O)CCCCCCC(=O)NCCC(=O)O as the compound, how does the Kb [2] read?
**A.** 450 nM

**Q.** For COC(=O)CCNC(=O)CCCCCCC(=O)NC(=N)NCCC[C@@H](NC(=O)C(c1ccccc1)c1ccccc1)C(=O)NCc1ccc(O)cc1, which Kb [2] is on record?
**A.** 170 nM

**Q.** For N=C(NCCC[C@@H](NC(=O)C(c1ccccc1)c1ccccc1)C(=O)NCc1ccc(O)cc1)NC(=O)CCC(=O)NCCN, which logD ([3]; read-out: logD) is on record?
**A.** -1.3
